ChEMBL document CHEMBL1130209, “A novel series of 2,5-substituted tryptamine derivatives as vascular 5HT1B/1D receptor antagonists” (J Med Chem, 1997)

Key:
[1] = target: 5-hydroxytryptamine receptor 2B (Homo sapiens) (UniProt P41595); experiment: The dissociation equilibrium constant (pKB=-log KB) of compound was determined against the vascular 5-hydroxytryptamine 2B receptor in the endothelium intact rabbit jugular vein.; conditions: Oryctolagus cuniculus; target entry is the homologue from another species
[2] = target: 5-hydroxytryptamine receptor 1B (Homo sapiens) (UniProt P28222); experiment: Dissociation equilibrium constant against the vascular 5-hydroxytryptamine 1B like receptor in the rabbit saphenous vein; assay type: tissue-based; conditions: Oryctolagus cuniculus, target entry is the homologue from another species
Summary of the method: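 Saphenous vein rings (4–5 mm) from male New Zealand white rabbits, killed with pentobarbitone 80 mg/kg iv and exsanguination, mounted on tungsten wires. Phenoxybenzamine 0.3 μM for 30 min, washed out, 1 μM 5HT viability check. Cumulative 5HT curve, then after 60 min recovery a test compound curve. Non-agonists tested as 5HT antagonists, giving apparent pKB.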

[3] = target: 5-hydroxytryptamine receptor 2A (Homo sapiens) (UniProt P28223); experiment: Dissociation equilibrium constant against the vascular 5-hydroxytryptamine 2A receptor in the rabbit […] aorta; assay type: tissue-based; conditions: Oryctolagus cuniculus, target entry is the homologue from another species
[4] = target: T1, 5-hydroxytryptamine receptor 2C (Rattus norvegicus, UniProt P08909); experiment: Affinity pKi for 5-hydroxytryptamine 2C receptor was measured in rat cortex homogenates.; assay type: tissue-based
T1 sequence (P08909 whole entry): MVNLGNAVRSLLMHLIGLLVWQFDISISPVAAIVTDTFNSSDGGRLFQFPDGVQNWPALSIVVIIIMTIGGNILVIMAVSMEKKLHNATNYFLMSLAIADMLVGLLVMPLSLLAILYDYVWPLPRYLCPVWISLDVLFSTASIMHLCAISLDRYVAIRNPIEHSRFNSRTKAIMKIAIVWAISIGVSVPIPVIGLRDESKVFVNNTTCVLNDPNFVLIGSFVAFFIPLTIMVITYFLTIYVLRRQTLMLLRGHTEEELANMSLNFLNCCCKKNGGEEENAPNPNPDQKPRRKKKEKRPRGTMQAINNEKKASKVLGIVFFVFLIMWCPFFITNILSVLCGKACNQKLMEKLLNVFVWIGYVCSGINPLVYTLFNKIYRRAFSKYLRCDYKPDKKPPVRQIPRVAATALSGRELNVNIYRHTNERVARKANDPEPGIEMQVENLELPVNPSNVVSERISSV
Summary of the method: (§1)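 Competition binding with rat cortex homogenate: radioligand near its KD plus a wide range of test drug concentrations in duplicate, 30 min at 27 °C. Buffer 50 mM TRIS-HCl, 5 mM CaCl₂, 0.1% (w/v) ascorbate, 10 mM pargyline. Nonspecific binding defined with excess cold 5HT. Rapid filtration with ice-cold buffer wash, liquid scintillation count. pKi is the mean of at least three estimates.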

[5] = target: T2, Adrenergic receptor alpha-1 (Rattus norvegicus, UniProt P15823+P23944+P43140); experiment: Affinity pKi for Alpha-1 adrenergic receptor was measured in rat cortex homogenates; assay type: tissue-based; summary of the method: as §1
T2 sequence (P15823 whole entry): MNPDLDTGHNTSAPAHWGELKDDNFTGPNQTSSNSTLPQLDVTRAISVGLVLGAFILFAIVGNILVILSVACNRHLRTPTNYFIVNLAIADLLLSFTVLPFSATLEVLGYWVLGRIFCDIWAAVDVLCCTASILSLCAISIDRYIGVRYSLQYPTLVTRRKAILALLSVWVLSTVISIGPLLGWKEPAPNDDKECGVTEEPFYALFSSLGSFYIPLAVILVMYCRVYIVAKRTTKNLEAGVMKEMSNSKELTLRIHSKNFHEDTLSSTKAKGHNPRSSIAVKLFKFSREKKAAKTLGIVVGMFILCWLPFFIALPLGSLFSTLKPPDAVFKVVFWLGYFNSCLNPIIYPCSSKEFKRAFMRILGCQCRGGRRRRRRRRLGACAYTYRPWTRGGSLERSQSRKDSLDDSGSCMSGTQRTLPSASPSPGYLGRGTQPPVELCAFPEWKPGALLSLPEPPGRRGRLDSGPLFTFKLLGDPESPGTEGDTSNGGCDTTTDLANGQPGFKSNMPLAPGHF
T2 sequence (P23944 whole entry): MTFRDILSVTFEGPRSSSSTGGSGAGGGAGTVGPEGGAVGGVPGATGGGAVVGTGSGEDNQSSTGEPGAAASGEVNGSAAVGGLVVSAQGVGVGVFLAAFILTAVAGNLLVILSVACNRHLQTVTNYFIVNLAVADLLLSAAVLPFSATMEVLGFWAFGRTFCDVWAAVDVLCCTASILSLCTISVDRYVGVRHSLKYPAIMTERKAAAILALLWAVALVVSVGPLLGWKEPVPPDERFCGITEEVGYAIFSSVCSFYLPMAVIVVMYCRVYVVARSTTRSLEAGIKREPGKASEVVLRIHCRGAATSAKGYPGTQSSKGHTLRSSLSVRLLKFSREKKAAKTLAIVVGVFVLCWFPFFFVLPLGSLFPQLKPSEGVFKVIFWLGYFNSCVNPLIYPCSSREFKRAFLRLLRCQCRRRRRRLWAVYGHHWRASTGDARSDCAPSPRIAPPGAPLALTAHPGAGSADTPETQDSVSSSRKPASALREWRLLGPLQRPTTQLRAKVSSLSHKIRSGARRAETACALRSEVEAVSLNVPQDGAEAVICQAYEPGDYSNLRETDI
T2 sequence (P43140 whole entry): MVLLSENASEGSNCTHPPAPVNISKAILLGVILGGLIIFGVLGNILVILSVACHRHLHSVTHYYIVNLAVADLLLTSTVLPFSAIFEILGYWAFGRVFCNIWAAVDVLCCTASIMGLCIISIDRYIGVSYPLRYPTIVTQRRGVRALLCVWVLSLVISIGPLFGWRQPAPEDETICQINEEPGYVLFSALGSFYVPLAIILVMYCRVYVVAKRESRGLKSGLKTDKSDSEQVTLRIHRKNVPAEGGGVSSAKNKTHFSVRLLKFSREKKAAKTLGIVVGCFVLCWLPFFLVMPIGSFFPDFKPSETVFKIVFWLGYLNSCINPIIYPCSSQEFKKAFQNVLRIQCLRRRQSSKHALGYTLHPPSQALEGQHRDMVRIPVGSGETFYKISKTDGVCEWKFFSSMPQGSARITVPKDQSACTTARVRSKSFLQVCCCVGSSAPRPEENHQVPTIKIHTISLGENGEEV

[6] = target: 5-hydroxytryptamine receptor 7 (Homo sapiens) (UniProt P34969); experiment: The dissociation equilibrium constant (pKB=-log KB) of compound was determined against the vascular 5-hydroxytryptamine 7 receptor in the endothelium denuded rabbit jugular vein.; conditions: Oryctolagus cuniculus; target entry is the homologue from another species
[7] = Half life of compound was determined in rat plasma; assay type: ADME, organism-based
[8] = target: Adrenergic receptor alpha-1 (Homo sapiens) (UniProt P35348+P25100+P35368); experiment: The dissociation equilibrium constant (pKB=-log KB) of compound was determined against the Alpha-1 adrenergic receptor in the rabbit thoracic aorta; assay type: tissue-based; conditions: Oryctolagus cuniculus, target entry is the homologue from another species
Summary of the method: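 Rabbit thoracic aorta rings (3 mm) given pargyline 500 μM for 30 min and tensioned twice to 3.0 g. L-phenylephrine 10 μM checks viability and gives the reference contracture. After washout, test compound at 30 μM for 60 min, then a cumulative L-phenylephrine curve.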

D(2) dopamine receptor = D(2) dopamine receptor (Rattus norvegicus, UniProt P61169); experiment: Affinity pKi for Dopamine receptor D2 was measured in rat cortex homogenates; assay type: tissue-based; summary of the method: as §1
Adrenergic receptor beta = Adrenergic receptor beta (Rattus norvegicus, UniProt P18090+P10608+P26255); experiment: Affinity pKi for Beta adrenergic receptor was measured in rat cortex homogenates; summary of the method: as §1

Sequence of 5-hydroxytryptamine receptor 2A (Homo sapiens) (P28223 whole entry): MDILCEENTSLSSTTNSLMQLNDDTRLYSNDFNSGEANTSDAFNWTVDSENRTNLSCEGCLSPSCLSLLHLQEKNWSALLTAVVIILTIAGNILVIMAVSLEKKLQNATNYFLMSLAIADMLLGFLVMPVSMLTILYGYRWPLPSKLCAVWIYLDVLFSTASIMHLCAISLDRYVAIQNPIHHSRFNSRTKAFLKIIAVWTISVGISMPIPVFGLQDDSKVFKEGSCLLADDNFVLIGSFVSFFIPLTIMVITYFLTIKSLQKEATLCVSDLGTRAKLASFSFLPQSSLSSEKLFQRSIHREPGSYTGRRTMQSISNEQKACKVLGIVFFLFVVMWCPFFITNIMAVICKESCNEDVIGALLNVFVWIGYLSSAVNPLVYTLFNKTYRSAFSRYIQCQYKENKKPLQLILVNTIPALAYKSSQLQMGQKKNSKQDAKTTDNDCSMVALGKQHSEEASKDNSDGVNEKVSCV
Sequence of 5-hydroxytryptamine receptor 2B (Homo sapiens) (P41595 whole entry): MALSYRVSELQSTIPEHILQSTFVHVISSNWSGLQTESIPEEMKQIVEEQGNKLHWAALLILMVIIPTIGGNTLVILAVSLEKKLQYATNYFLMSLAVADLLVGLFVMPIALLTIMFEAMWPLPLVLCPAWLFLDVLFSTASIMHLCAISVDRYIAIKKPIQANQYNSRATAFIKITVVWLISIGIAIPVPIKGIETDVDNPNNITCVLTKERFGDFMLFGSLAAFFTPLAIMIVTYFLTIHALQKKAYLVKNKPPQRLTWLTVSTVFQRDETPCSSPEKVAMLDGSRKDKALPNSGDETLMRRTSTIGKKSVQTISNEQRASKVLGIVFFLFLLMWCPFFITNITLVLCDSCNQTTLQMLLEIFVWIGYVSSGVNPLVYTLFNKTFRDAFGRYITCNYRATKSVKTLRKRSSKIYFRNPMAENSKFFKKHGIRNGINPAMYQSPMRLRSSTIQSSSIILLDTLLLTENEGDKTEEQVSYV
Sequence of D(2) dopamine receptor (P61169 whole entry): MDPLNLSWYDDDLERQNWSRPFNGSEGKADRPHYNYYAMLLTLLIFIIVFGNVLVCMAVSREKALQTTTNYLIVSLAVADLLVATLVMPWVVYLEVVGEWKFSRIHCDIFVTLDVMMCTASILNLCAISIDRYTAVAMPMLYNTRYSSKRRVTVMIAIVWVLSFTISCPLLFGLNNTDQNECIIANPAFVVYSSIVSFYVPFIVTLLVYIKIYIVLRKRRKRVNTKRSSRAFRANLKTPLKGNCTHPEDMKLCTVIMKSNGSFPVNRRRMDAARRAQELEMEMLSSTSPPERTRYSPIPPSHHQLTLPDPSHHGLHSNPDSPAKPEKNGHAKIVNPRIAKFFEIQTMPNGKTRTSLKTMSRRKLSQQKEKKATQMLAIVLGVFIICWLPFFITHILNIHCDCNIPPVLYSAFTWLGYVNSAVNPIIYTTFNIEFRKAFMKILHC
Sequence of 5-hydroxytryptamine receptor 1B (Homo sapiens) (P28222 whole entry): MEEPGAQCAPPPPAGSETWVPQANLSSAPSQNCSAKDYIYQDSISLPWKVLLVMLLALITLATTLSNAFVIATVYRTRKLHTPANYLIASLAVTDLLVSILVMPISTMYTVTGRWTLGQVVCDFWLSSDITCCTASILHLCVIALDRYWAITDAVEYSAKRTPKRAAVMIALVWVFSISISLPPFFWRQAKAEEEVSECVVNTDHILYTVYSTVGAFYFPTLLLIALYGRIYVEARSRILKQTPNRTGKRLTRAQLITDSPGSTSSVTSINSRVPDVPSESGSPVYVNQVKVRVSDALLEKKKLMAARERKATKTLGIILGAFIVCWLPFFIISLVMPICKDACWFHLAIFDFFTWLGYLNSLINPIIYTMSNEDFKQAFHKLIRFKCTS
Sequence of 5-hydroxytryptamine receptor 7 (Homo sapiens) (P34969 whole entry): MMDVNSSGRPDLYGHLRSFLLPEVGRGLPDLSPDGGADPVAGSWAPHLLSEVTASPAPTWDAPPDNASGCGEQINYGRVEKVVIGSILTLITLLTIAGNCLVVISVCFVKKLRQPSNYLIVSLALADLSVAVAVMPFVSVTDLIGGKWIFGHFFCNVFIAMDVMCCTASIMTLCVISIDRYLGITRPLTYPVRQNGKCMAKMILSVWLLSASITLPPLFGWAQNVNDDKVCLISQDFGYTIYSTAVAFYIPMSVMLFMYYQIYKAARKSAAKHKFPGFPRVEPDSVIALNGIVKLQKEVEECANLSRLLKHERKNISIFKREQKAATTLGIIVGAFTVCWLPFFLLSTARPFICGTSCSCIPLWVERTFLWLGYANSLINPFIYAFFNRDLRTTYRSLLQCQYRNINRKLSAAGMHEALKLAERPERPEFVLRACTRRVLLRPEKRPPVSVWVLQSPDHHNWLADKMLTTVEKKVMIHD

- pKB [1]: < 5
- pKB [2]: 7.42
- pKB [3]: 5.8
- Ki [4]: 5.5 µM
- Log Ki [5]: -4.95
- pKB [6]: 5.5
- half-life [7]: 15 min
- pKB [8]: 5.43
- Ki (D(2) dopamine receptor): 10.7 µM
- Log Ki (Adrenergic receptor beta): -4.34
SMILES: CCOC(=O)c1[nH]c2ccc(CCN3C(=O)CNC3=O)cc2c1CCN(C)C
